Experimental data from PubChem BioAssay AID2830 (NMMLSC, 2010).
Calls of active or inactive are those of the source.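 How the source made its calls: active means toxic dose over resistance-reversal dose ratio above 10, when the toxic dose is under 15 µM; inactive means the rest.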

Tested on: Igrov ABCG2 cells + mitoxantrone, trypan blue viability, 3 d
Test: restoration of mitoxantrone killing in ABCG2 cells, SAR follow-up, orthogonal assay for ABC transporter inhibitor project, Igrov cells, one SAR set (AID 2830)
Settings: for CC50: measured here: toxicity without chemotherapeutic (TD50)
Method in brief: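 Also added: mitoxantrone as chemotherapeutic selective agent, fixed concentration / Test system: Igrove cells with ABCG2 / Input: 100,000 cells per mL / Dosing: compound at 1–100 µM / Times: 3-day compound exposure alongside mitoxantrone / Technique: trypan blue counts by microscopy / Read-out: compound concentration halving cell viability under mitoxantrone (CR50)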

Row | Structure (SMILES) | EC50 | CC50 [µM]
1 | COc1ccc(/C=N/NC(=O)c2cccnc2)cc1CN1CCN(c2ccc(F)cc2)CC1 | 8.71 µM (inactive) | 15.4
2 | COC(=O)c1ccc(C(C(=O)NC2CCCCC2)N(Cc2ccccc2)C(=O)Cc2cccs2)cc1 (stereo not given) | 8.93 µM | > 100
3 | COc1ccc(-c2nn(-c3ccccc3)cc2/C=C/C(=O)N2CCN(c3ccccn3)CC2)cc1 | 1.22 µM | > 100
4 | CCOC(=O)c1cccc(NC(=O)c2cnc3ccccc3n2)c1 | 17.5 µM (inactive) | 67.8
5 | CCOC(=O)c1c(NC(=O)CSc2ncccn2)sc2c1CCN(Cc1ccccc1)C2 | 0.117 µM (inactive) | 2.61
6 | CCN(CC)P(=O)(Nc1cccc(C(F)(F)F)c1)c1ccc(N(C)C)cc1NC(=O)c1ccco1 (stereo not given) | 2.31 µM (inactive) | 19.8
7 | Cc1nc2cc(-c3cccc(F)c3)nn2c(N2CCN(C(=O)c3ccco3)CC2)c1C | 0.419 µM | > 100
8 | CCCCn1c(O)c(N=Nc2ccccn2)c2ccccc21 | 3.73 µM (inactive) | 7.62
9 | CNc1nc2cc([N+](=O)[O-])c([N+](=O)[O-])cc2nc1NC | 5.77 µM (inactive) | 7.32
10 | O=[N+]([O-])c1ccc(Nc2nc(Cl)nc(NCCO)n2)cc1 | 55.5 µM (inactive) | > 100
11 | O=[N+]([O-])c1ccccc1-c1nc(-c2ccc(Br)o2)no1 | 15.6 µM (inactive) | 23.2
12 | CC1=NN(c2ccc([N+](=O)[O-])cc2)C(=O)/C1=C/N(C)C | 54.4 µM (inactive) | 78.4
13 | Cc1cc(C)c(C#N)c(SCc2c(F)cccc2[N+](=O)[O-])n1 | 18.3 µM (inactive) | > 100
14 | N#Cc1ccc(-c2ccc(OCC(=O)NCCc3ccccc3)cc2)cc1 | 4.73 µM | > 100
15 | CCCCN(C)C1=CC2=CC(=C(C#N)C#N)CCC2CC1 (stereo not given) | 5.77 µM | 67.8
